Reference: ChEMBL document CHEMBL1154067, “Antiviral and cytotoxic activities of aminoarylazo compounds and aryltriazene derivatives” (Bioorg Med Chem, 2009)
pEC50: −log10 of the molar value. Calls of active or inactive are those of the source.

Key:
[1] = tested on: MT4; assay: Cytotoxicity against human MT4 cells after 96 hrs by MTT assay; format: cell-based; conditions: mt4, 96 h
Summary of the method: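 Exponentially growing mock-infected MT-4 seeded at 1 × 10^5 cells/mL in RPMI-1640 with 10% FCS, penicillin and streptomycin. Incubated with or without serial compound dilutions at 37 °C, 5% CO2. Viability by MTT after 96 h. CC50 = concentration reducing viability 50%.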

[2] = Cytotoxicity against MDBK cells after 48 to 96 hrs by MTT assay; format: cell-based, Bos taurus; conditions: cattle, mdbk
Summary of the method: (§1)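 Mock-infected cells in maintenance medium, MDBK at 6 × 10^5 and BHK at 1 × 10^6 cells/mL initial density, with or without serial compound dilutions. Run in parallel with antiviral assays. Viability by MTT after 48–96 h at 37 °C, 5% CO2. CC50 = concentration reducing viability 50%.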

[3] = tested on: Bovine viral diarrhea virus 1; assay: Antiviral activity against Bovine viral diarrhea virus infected in MDBK cells assessed as inhibition of virus-induced cytopathicity after 3 to 4 days by MTT assay; format: functional, organism-based; conditions: Bovine viral diarrhea virus isolates and strains
[4] = tested on: Yellow fever virus; assay: Antiviral activity against Yellow fever virus infected in BHK-21 cells assessed as inhibition of virus-induced cytopathicity after 3 to 4 days by MTT assay; format: functional, organism-based
[5] = tested on: Mammalian orthoreovirus 1; assay: Antiviral activity against Reovirus-1 infected in BHK-21 cells assessed as inhibition of virus-induced cytopathicity after 3 to 4 days by MTT assay; format: functional, organism-based; conditions: Mammalian orthoreovirus 1, BHK-21
Summary of the method: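 BHK-21 cells seeded at 5 × 10^4 cells/well, grown overnight to confluent monolayers at 37 °C in 5% CO2, then infected at m.o.i. 0.01 in serum-free medium. One hour later, MEM Earle's with 1% final inactivated FCS added, with or without serial compound dilutions. Viability read by MTT after 3–4 days at 37 °C. EC50 is the concentration giving 50% protection from cytopathogenicity.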

[6] = tested on: Vero; assay: Cytotoxicity against african green monkey Vero 76 cells by crystal violet staining; format: cell-based; conditions: chlorocebus sabaeus, vero
Summary of the method: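 Mock-infected Vero 76 seeded at 4 × 10^5 cells/mL, run in parallel with plaque assays, with or without serial compound dilutions. Cell number of monolayers determined by crystal violet staining. CC50 = concentration reducing viable cell number 50%.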

[7] = tested on: Coxsackievirus B2; assay: Antiviral activity against Coxsackie virus type B2 virus infected in african green monkey Vero-76 cells after 3 days by plaque reduction assay; format: functional, organism-based; conditions: Enterovirus B, Vero 76, 72 h
Summary of the method: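 Vero 76 cells seeded at 2 × 10^5 cells/well, grown overnight to confluence at 37 °C in 5% CO2, then infected at 50–100 PFU/well. Unadsorbed virus removed. Overlay of DMEM with 1% inactivated FCS and 0.75% methylcellulose, with or without serial compound dilutions. After 3 days at 37 °C, fixed and stained with crystal violet in PBS/50% ethanol; plaques counted. EC50 is the concentration reducing plaque number by 50%.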

[8] = tested on: Respiratory syncytial virus; assay: Antiviral activity against Respiratory syncytial virus A2 infected in Vero-76 cells after 5 days by plaque reduction assay; format: functional, organism-based; conditions: human respiratory syncytial virus, A2, Vero 76, 120 h
[9] = tested on: Human alphaherpesvirus 1; assay: Antiviral activity against HSV1 infected in Vero-76 cells after 3 days by plaque reduction assay; format: functional, organism-based; conditions: Human alphaherpesvirus 1, Vero 76, 72 h
[10] = Cytotoxicity against hamster BHK21 cells assessed as reduction in cell viability after 48 to 96 hrs by MTT assay; format: cell-based, Mesocricetus auratus, BHK-21; conditions: bhk-21; summary of the method: as §1
[11] = tested on: Poliovirus 1; assay: Antiviral activity against Human poliovirus 1 strain Sabin after 2 days by plaque reduction assay; format: functional; conditions: for pEC50: Enterovirus C, 48 h
[12] = tested on: Human immunodeficiency virus 1; assay: Antiviral activity against HIV1 infected in human MT4 cells assessed as inhibition of virus-induced cytopathicity after 4 days by MTT assay; format: functional, organism-based
[13] = tested on: Vesicular stomatitis virus; assay: Antiviral activity against Vesicular stomatitis virus after 2 days by plaque reduction assay; format: functional, organism-based
[14] = tested on: Vaccinia virus; assay: Antiviral activity against Vaccinia virus after 3 days by plaque reduction assay; format: functional, organism-based; conditions: Orthopoxvirus vaccinia

SMILES | CC50 [1] [µM] | CC50 [2] [µM] | pEC50 [3] | pEC50 [4] | pEC50 [5] | CC50 [6] [µM] | pEC50 [7] | pEC50 [8] | pEC50 [9] | CC50 [10] [µM] | Activity [11] | inhibition [12] | Activity [13] | Activity [14] | pEC50 [11]
Fc1ccc(F)c(/N=N/c2ccc(NC[C@@H]3CCCN4CCCC[C@H]34)c3c2CCCC3)c1 | 40 | 64 | < 4.19 | < 4.42 | < 4.42 | 80 | < 4.10 | < 4.10 | < 4.10 | 38 | inactive | inactive | inactive | inactive | –
CN(C)CCCN(/N=N/c1cccc([N+](=O)[O-])c1)c1ccccc1 | 14 | 37 | < 4.43 | 4.62 | < 4.27 | 40 | < 4.40 | < 4.40 | 4.52 | 54 | – | inactive | inactive | inactive | < 4.40
FC(F)(F)c1cccc(N(C[C@@H]2CCCN3CCCC[C@H]23)/N=N/c2ccccc2)c1 | 17 | 22 | < 4.66 | 4.64 | < 4.40 | 75 | < 4.12 | < 4.12 | < 4.12 | 40 | – | inactive | inactive | inactive | < 4.12
Cc1c(/N=N/c2ccccc2)ccc(NC[C@@H]2CCCN3CCCC[C@H]23)c1C | 31 | 48 | 5.60 | 5.05 | < 4.33 | 60 | < 4.22 | < 4.22 | < 4.22 | 47 | inactive | inactive | inactive | inactive | –
CN(C)CCCNc1ccc(/N=N/c2cc(F)ccc2F)cc1 | 16 | 59 | 5.05 | 4.92 | < 4.48 | 30 | < 4.52 | < 4.52 | 4.92 | 33 | inactive | inactive | inactive | inactive | –
CN(C)CCCN(/N=N/c1cc(F)ccc1F)c1cccc(C(F)(F)F)c1 | 16 | > 100 | 4.05 | < 4.27 | < 4.27 | 30 | < 4.52 | < 4.52 | < 4.52 | 54 | – | inactive | inactive | inactive | < 4.52
CN(C)CCCNc1ccc(/N=N/c2ccccc2)cc1 | 17 | 58 | 5.80 | ≤ 4.51 | < 4.51 | 30 | < 4.52 | 4.60 | < 4.52 | 31 | inactive | inactive | inactive | inactive | –
Cc1ccc(/N=N/N(C)c2ccccc2)cc1 | 45 | > 100 | < 4.00 | < 4.00 | < 4.00 | 58 | < 4.24 | < 4.24 | < 4.24 | > 100 | – | inactive | inactive | inactive | < 4.24
CN(C)CCCNc1ccc(/N=N/c2c(F)cccc2F)cc1 | 35 | 20 | ≤ 4.70 | 5.00 | 4.92 | 65 | < 4.19 | < 4.19 | < 4.19 | 43 | inactive | inactive | inactive | inactive | –
